Results from different studies.
Compare with care: the assays were run in different laboratories.
HDAC2: Histone deacetylase 2 (HDAC2, Homo sapiens, UniProt Q92769)
PPO3: PPO3 (Agaricus bisporus, UniProt C7FF04)
HTR2A: 5-hydroxytryptamine receptor 2A (HTR2A, Homo sapiens, UniProt P28223)

target | read-out | mode | technique | IC50 [µM] | Structure (SMILES)
Poly [ADP-ribose] polymerase 1 (PARP1, Homo sapiens, UniProt P09874) | enzyme activity | inhibitor | – | 0.85 | C#Cc1ccc2c(=O)[nH]nc(Cc3ccc(F)c(C(=O)N4CCN(C(=O)C=C)CC4)c3)c2c1
HDAC2 | enzyme activity | inhibitor | fluorescence | 0.45 | O=C(/C=C/c1cccc(OS(=O)(=O)Oc2ccc(C(F)(F)F)cc2)c1)NO
PPO3 | enzyme activity | inhibitor | absorbance | 40.9 | Nc1nc(-c2ccc(Br)cc2)cc(-c2ccc(-c3cc(-c4ccc(Br)cc4)nc(N)n3)cc2)n1
cGMP-specific 3',5'-cyclic phosphodiesterase (PDE5A, Homo sapiens, UniProt O76074) | enzyme activity | inhibitor | FP | ~154 | CCc1c(C)nc(-c2ccc(Cl)s2)nc1Nc1ccc(CC(=O)O)cc1
HTR2A | calcium signal | antagonist | – | 15.8 | C=CCNC(=O)C(C)N1CCCC(c2ccc(O)cc2)C1 (stereo not drawn)
Tyrosine-protein kinase TXK (TXK, Homo sapiens, UniProt P42681) | enzyme activity | inhibitor | – | 0.261 | C=CC(=O)N1CCCN(C(=O)c2cc(Sc3cnc(NC(=O)C4CC4)s3)c(C)cc2OC)C[C@H]1C
HTR2A | calcium signal | antagonist | – | 27 | CCN(Cc1cc(Br)ccc1O)C(=O)C(N)Cc1ccco1 (stereo not drawn)
PPO3 | enzyme activity | inhibitor | absorbance | 46 | Nc1nc(-c2ccc(F)cc2)cc(-c2ccc(-c3cc(-c4ccc(F)cc4)nc(N)n3)cc2)n1
HTR2A | calcium signal | antagonist | – | 19.3 | O=C(c1cc(C2CCNC2)[nH]n1)N1CCC(c2cccc(Cl)c2)C1 (stereo not drawn)
PPO3 | enzyme activity | inhibitor | absorbance | 12.4 | Nc1ccc(-c2cc(-c3ccc(-c4cc(-c5ccc(N)cc5)nc(N)n4)cc3)nc(N)n2)cc1
HTR2A | calcium signal | antagonist | – | 0.907 | CN(C(=O)c1cn[nH]n1)C1CCN(CCc2cccc(Cl)c2Cl)C1 (stereo not drawn)
HDAC2 | enzyme activity | inhibitor | fluorescence | 1.46 | O=C(NO)c1cncc(OS(=O)(=O)Oc2ccc3ccccc3c2)c1
